The values that follow come from ChEMBL document CHEMBL1212851, “Baculiferins A-O, O-sulfated pyrrole alkaloids with anti-HIV-1 activity, from the Chinese marine sponge Iotrochota baculifera” (Bioorg Med Chem, 2010).

Assay [1] has as its system Candida albicans. The assay is described as follows: Effect on brefeldin A MIC against Candida albicans isolate GU4 in presence of 30 uM compound by two fold dilution method.
The next assay concerns Bel-7402. Briefly: Cytotoxicity against human Bel7402 cells. Format: functional, cell-based.
For assay [2], the target named is DNA dC->dU-editing enzyme APOBEC-3G (Homo sapiens) (UniProt Q9HC16). The assay is described as follows: Binding affinity to human recombinant APOBEC3G at 20 ug/ml. In a few lines: (§1)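 Recombinant gp41, Vif or APOBEC3G each immobilized on a CM5 sensor chip in a separate flow cell. Binding monitored by surface plasmon resonance on a BIAcore instrument.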
DNA dC->dU-editing enzyme APOBEC-3G (Homo sapiens), sequence (Q9HC16 whole entry): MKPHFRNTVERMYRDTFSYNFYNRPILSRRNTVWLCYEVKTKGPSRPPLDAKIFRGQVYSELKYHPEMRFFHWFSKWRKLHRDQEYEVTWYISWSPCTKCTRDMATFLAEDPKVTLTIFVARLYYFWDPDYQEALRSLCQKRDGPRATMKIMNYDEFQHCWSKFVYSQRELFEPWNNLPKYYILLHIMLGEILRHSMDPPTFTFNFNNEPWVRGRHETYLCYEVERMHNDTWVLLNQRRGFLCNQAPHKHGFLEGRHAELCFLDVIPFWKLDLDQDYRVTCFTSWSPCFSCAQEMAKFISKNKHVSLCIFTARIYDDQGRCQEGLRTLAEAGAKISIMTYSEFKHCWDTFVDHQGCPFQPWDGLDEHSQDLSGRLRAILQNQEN
Assay [3] relates to Human immunodeficiency virus 1. Briefly: Antiviral activity against HIV1 3B infected in human MAGI cells after 40 to 48 hrs assessed as inhibition of viral life cycle. It is filed as functional, organism-based. The note with it: Human immunodeficiency virus 1, 3B. In a few lines: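 HeLa-CD4-LTR-β-gal (MAGI) indicator cells plated at 6000 per well and infected with 2000 TCID50 HIV-1 IIIB. Compounds added in fourfold serial dilutions, five dilutions with four replicates each, at a final top concentration of half the 200 µg/mL stock dilution. Cells incubated 40–48 h at 37 °C in 5% CO2, then fixed, stained, and blue cells counted by microscopy. Single-round infection.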

A further assay deals with BGC-823. Briefly: Cytotoxicity against human BGC823 cells. It is filed as functional, cell-based.
The subject of assay [4] is Human immunodeficiency virus 1. Briefly: Antiviral activity against HIV1 infected in human HEK293 cells assessed as inhibition of viral replication. Format: functional, organism-based. In a few lines:
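VSVG-pseudotyped HIV-luc virus system in HEK-293 cells, used to assess inhibition of HIV-1 replication.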

Another assay concerns A549. The assay is described as follows: Cytotoxicity against human A549 cells. It is filed as functional, cell-based.
Assay [5] concerns Human immunodeficiency virus 1. The assay is described as follows: Binding affinity to HIV1 recombinant gp41 at 20 ug/ml. In short, it runs like this: as §1
Another assay has as its system HCT-8. Briefly: Cytotoxicity against human HCT8 cells. It is filed as functional, cell-based.
The test system of assay [6] is Human immunodeficiency virus 1. The assay is described as follows: Binding affinity to HIV1 recombinant Vif at 20 ug/ml. In short, it runs like this:
as §1

Assay [7] relates to Human immunodeficiency virus 1. The assay is described as follows: Antiviral activity against HIV1 3B infected in human MT4 cells after 5 days by p24 antigen detection assay. It is filed as functional, organism-based. As to conditions: Human immunodeficiency virus 1, 3B, MT4, 120 h. In a few lines:
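MT-4 cells infected with 10000 TCID50 HIV-1 IIIB for 2 h at 37 °C, washed, then plated at 5 × 10^4 cells per well. Compounds added from 250 µg/mL in fivefold serial dilutions, five dilutions with four replicates each. Cultures held 5 d at 37 °C in 5% CO2. On day 3 half the supernatant was replaced with fresh compound or medium. On day 5 supernatant p24 measured, inhibition computed relative to virus control, and IC50 taken by linear regression.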

The subject of assay [8] is Candida albicans. The assay is described as follows: Multidrug reversal activity in Candida albicans isolate GU5 assessed as brefeldin A MIC in presence of 30 uM compound expressing CDR1 and CDR2 by two fold dilution method.
Another assay relates to A2780. The assay is described as follows: Cytotoxicity against human A2780 cells. It is filed as functional, cell-based.

≈ marks a conversion by molar mass, not a printed value. Calls of active or inactive are those of the source. No cut-off for these calls is given here.

One may read the MIC as the lowest concentration that inhibits growth of the organism. Broadly, the IC50 is the concentration at which inhibition is half-maximal.

On to `O=C1C(c2ccc(O)c(O)c2)=c2c(c3c(n2CCc2ccc(O)cc2)=C(c2ccc(O)c(OS(=O)(=O)O)c2)C(=O)c2cc(O)c(O)cc2-3)-c2cc(O)c(O)cc21` [BACULIFERIN B], for which the MIC in the assay on Candida albicans [1] was 12.5 µg/mL; in the assay on Candida albicans [8] it was 50 µg/mL. In addition, the outcome (in the assay on Bel-7402; in the assay on BGC-823; in [4]; in the assay with A549; in the assay with HCT-8; in the assay with A2780) was inactive. The RU in assay [2] was found to be 89.7 pg/mm2; in [5], 12.9 pg/mm2; in assay [6] it was 152 pg/mm2. The IC50 in [3] was found to be 1.3 µg/mL (≈ 1.67 µM); in assay [7], 2.2 µg/mL (≈ 2.83 µM).
Take `O=C1C(c2ccc(O)c(O)c2)=c2c(c3c(n2CCc2ccc(O)cc2)=C(c2ccc(O)c(OS(=O)(=O)O)c2)C(=O)c2cc(O)c(OS(=O)(=O)O)cc2-3)-c2cc(O)c(O)cc21` [BACULIFERIN E]: the MIC in the assay with Candida albicans [1] was 12.5 µg/mL; with Candida albicans [8], 50 µg/mL. In addition, the outcome (in the assay on Bel-7402; in the assay with BGC-823; in [4]; in the assay with A549; with HCT-8; with A2780) was inactive. Besides, the RU worked out at 992 pg/mm2 in assay [2], 109 pg/mm2 in assay [5] and 362 pg/mm2 in [6]. Moreover, the values for the IC50 in assay [3] and in [7] were 2.7 µg/mL (≈ 3.15 µM) and 4.6 µg/mL (≈ 5.36 µM), respectively.
Turning to `O=C1C(c2ccc(O)c(OS(=O)(=O)O)c2)=c2c(c3c(n2CCc2ccc(O)cc2)=C(c2ccc(O)c(O)c2)C(=O)c2cc(O)c(OS(=O)(=O)O)cc2-3)-c2cc(O)c(O)cc21` [BACULIFERIN F], the MIC in the assay with Candida albicans [1] amounted to 12.5 µg/mL; in the assay with Candida albicans [8], 50 µg/mL. Also, the result (with Bel-7402; with BGC-823; in [4]; in the assay on A549; with HCT-8; in the assay on A2780) was inactive. Also, the RU in assay [2] worked out at 992 pg/mm2; in [5], 109 pg/mm2; in assay [6], 362 pg/mm2. Also, the IC50 in [3] is 2.7 µg/mL (≈ 3.15 µM); in [7] it was 4.6 µg/mL (≈ 5.36 µM).
For `O=C1C(c2ccc(O)c(O)c2)=c2c(c3c(n2CCc2ccc(O)cc2)=C(c2ccc(O)c(O)c2)C(=O)c2cc(O)c(O)cc2-3)-c2cc(O)c(O)cc21` [PURPURONE], the values for the MIC with Candida albicans [1] and in the assay with Candida albicans [8] were 12.5 µg/mL and 25 µg/mL, respectively. The result (in the assay with Bel-7402; in the assay on BGC-823; in [4]; with A549; in the assay on HCT-8; in the assay with A2780) was inactive. The RU is -26.3 pg/mm2 in [2], -23 pg/mm2 in assay [5] and -25.7 pg/mm2 in assay [6]. The concentration for half-maximal inhibition (IC50) in assay [3] and in assay [7] was over 25 µg/mL each time.
